Calls of active or inactive are those of the source. No cut-off for these calls is given here.
Columns and labels:
[1] = biological target: Serine/threonine-protein kinase PINK1, mitochondrial (Homo sapiens) (UniProt Q9BXM7); assay: Activation of FLAG tagged PINK1 (unknown origin) expressed in Flp-In TRex HEK293 cells co-expressing wild-type Parkin assessed as Parkin Ser65 phosphorylation at 50 uM after 24 hrs in absence of CCCP by immunoblotting analysis; type: cell-based
Serum [2] = assay: Metabolic stability of the compound in mouse serum at 5.0 mg measured at even intervals over 11 hrs by 31P-NMR spectroscopic analysis; type: ADME, cell-free
Method in brief: (§1)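 Serum stability: 5.0 mg in DMSO-d6 and D2O, thawed human or mouse serum added in the NMR tube. 31P NMR at 37 °C, spectra immediately, at 30 min, then at even intervals over 11 h. Controls were compound without serum, and serum without compound.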

[3] = biological target: T1, Lysosomal protective protein (Homo sapiens, UniProt P10619); assay: Drug metabolism in pH 7.4 trizma buffer assessed as cathepsin A (unknown origin)-mediated (S)-2-((((2R,3S,4R,5R)-5-(6-(furan-2-ylmethylamino)-9H-purin-9-yl)-3,4-dihydroxytetrahydrofuran-2-yl)methoxy)oxidophosphorylamino)propanoate formation at 5.0 mg measured after 2 to 12 hrs by 31P-NMR spectroscopic analysis; type: ADME
T1 sequence (P10619 whole entry): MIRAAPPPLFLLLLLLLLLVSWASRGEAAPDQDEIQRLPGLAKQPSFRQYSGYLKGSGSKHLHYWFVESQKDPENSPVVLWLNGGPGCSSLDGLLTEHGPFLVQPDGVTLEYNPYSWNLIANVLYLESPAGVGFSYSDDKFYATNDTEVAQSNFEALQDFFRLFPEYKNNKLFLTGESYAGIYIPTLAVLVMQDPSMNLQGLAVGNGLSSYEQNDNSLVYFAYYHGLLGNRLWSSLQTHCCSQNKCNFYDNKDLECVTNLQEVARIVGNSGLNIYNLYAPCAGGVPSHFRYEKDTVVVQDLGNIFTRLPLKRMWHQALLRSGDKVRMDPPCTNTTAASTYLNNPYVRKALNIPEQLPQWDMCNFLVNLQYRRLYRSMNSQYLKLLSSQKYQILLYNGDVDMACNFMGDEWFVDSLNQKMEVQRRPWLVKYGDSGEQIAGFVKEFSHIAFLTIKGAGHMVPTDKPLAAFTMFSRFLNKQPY

[4] = biological target: T1, Lysosomal protective protein; assay: Prodrug activation in pH 7.4 trizma buffer assessed as cathepsin A (unknown origin)-mediated kinetin riboside monophosphate metabolite formation at 5.0 mg measured after 48 hrs by 31P-NMR spectroscopic analysis; type: ADME; details: pH 7.4, 48 h
[5] = biological target: T1, Lysosomal protective protein; assay: Stability in pH 7.4 trizma buffer assessed as cathepsin A (unknown origin)-mediated compound hydrolysis at 5.0 mg measured after 15 mins by 31P-NMR spectroscopic analysis; type: ADME; details: pH 7.4, 0.25 h
Serum [6] = assay: Metabolic stability of compound in human serum at 5.0 mg measured at even intervals over 11 hrs by 31P-NMR spectroscopic analysis; type: ADME, cell-free; method in brief: as §1
[7] = biological target: T1, Lysosomal protective protein; assay: (§2) Stability in pH 7.4 trizma buffer assessed as cathepsin A (unknown origin)-mediated compound hydrolysis by measuring parent compound remaining at 5.0 mg measured after 12 hrs by 31P-NMR spectroscopic analysis; type: ADME; details: pH 7.4, 12 h
[8] = Chemical stability of compound in pH 1 buffer at 5.0 mg measured at every 20 mins over 12 hrs by 31P-NMR spectroscopic analysis; type: physicochemical; details: pH 1, 12 h
Method in brief: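 Acid stability: 5 mg in methanol-d4 mixed with pH 1 buffer (equal parts 0.2 M HCl and 0.2 M KCl). 31P NMR at 37 °C, spectra every 20 min over 12 h; persistence of parent phosphorus peaks followed.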

[9] = biological target: T2, cathepsin A (lysosomal protective protein) (Homo sapiens, UniProt P10619); assay: as §2; type: ADME; details: cathepsin A in trizma buffer, pH 7.4, read-out: Stability
T2 sequence (P10619 whole entry): T1 sequence (P10619 whole entry)

[10] = biological target: T1, Lysosomal protective protein; assay: Drug level in pH 7.4 trizma buffer treated with phenyl(Isopropoxy-L-alaninyl) kinetin riboside phosphoramidate assessed as cathepsin A (unknown origin)-mediated metabolite formation at 5.0 mg measured after 2 to 12 hrs by 31P-NMR spectroscopic analysis; type: ADME
[11] = biological target: Serine/threonine-protein kinase PINK1, mitochondrial (Homo sapiens) (UniProt Q9BXM7); assay: Activation of FLAG tagged PINK1 (unknown origin) expressed in Flp-In TRex HEK293 cells co-expressing wild-type Parkin assessed as Parkin Ser65 phosphorylation at 50 uM in absence of CCCP by immunoblotting analysis; type: cell-based; details: TDE = time-dependent effect
[12] = biological target: Serine/threonine-protein kinase PINK1, mitochondrial (Homo sapiens) (UniProt Q9BXM7); assay: Activation of FLAG tagged PINK1 (unknown origin) expressed in Flp-In TRex HEK293 cells co-expressed with Parkin S65A mutant assessed as Parkin phosphorylation at 50 uM in absence of CCCP by immunoblotting analysis; type: cell-based
[13] = biological target: Serine/threonine-protein kinase PINK1, mitochondrial (Homo sapiens) (UniProt Q9BXM7); assay: Activation of FLAG tagged PINK1 (unknown origin) expressed in Flp-In TRex HEK293 cells co-expressed with wild-type Parkin assessed as Parkin Ser65 phosphorylation at 10 uM by immunoblotting analysis; type: cell-based; details: TDE = time-dependent effect

Sequence of Serine/threonine-protein kinase PINK1, mitochondrial (Homo sapiens) (Q9BXM7 whole entry): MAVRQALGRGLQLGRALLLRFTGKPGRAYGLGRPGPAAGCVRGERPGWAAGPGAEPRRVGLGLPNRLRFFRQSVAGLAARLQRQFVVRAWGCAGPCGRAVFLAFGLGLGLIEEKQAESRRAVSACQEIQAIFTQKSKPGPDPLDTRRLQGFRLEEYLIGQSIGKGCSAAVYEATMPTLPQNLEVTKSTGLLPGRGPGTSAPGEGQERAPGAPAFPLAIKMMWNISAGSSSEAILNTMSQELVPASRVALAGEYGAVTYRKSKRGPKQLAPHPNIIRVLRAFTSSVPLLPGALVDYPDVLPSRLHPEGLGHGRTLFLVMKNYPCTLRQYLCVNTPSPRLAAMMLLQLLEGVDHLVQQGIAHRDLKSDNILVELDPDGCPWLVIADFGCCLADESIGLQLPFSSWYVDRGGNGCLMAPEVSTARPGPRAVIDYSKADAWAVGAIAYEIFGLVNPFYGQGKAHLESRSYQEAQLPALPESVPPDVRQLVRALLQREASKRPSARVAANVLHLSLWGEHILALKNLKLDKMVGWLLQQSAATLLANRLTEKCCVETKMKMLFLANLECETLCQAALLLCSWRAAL

c1coc(CNc2ncnc3[nH]cnc23)c1
Activity [1]: inactive

CC(C)OC(=O)[C@H](C)NP(=O)(OC[C@H]1O[C@@H](n2cnc3c(NCc4ccco4)ncnc32)[C@H](O)[C@@H]1O)Oc1ccccc1 (stereo partly drawn)
Stability (Serum [2]): Stable | Drug metabolism [3]: Metabolite_Detected | Activity [1]: Active | Drug metabolism [4]: Metabolite_Detected | Stability [5]: Stable | Stability (Serum [6]): Stable | Stability [7]: Unstable | Stability [8]: Stable

C[C@H](NP(=O)(OC[C@H]1O[C@@H](n2cnc3c(NCc4ccco4)ncnc32)[C@H](O)[C@@H]1O)Oc1ccccc1)C(=O)OC(C)(C)C (stereo partly drawn)
Activity [1]: inactive | remaining at 12 h [9]: 50%

COC(=O)[C@H](C)NP(=O)(OC[C@H]1O[C@@H](n2cnc3c(NCc4ccco4)ncnc32)[C@H](O)[C@@H]1O)Oc1ccccc1 (stereo partly drawn)
Activity [1]: Active

C[C@H](NP(=O)(O)OC[C@H]1O[C@@H](n2cnc3c(NCc4ccco4)ncnc32)[C@H](O)[C@@H]1O)C(=O)O
Drug metabolism [10]: Metabolite_Detected

C[C@H](NP(=O)(OC[C@H]1O[C@@H](n2cnc3c(NCc4ccco4)ncnc32)[C@H](O)[C@@H]1O)Oc1ccccc1)C(=O)OCc1ccccc1 (stereo partly drawn)
Activity [1]: Active | Activity [11]: Tde | Activity [12]: inactive

N#CC(C#N)=NNc1cccc(Cl)c1
Activity [13]: Tde

OC[C@H]1O[C@@H](n2cnc3c(NCc4ccco4)ncnc32)[C@H](O)[C@@H]1O
Activity [1]: Active

— ChEMBL document CHEMBL4049415, “Kinetin Riboside and Its ProTides Activate the Parkinson's Disease Associated PTEN-Induced Putative Kinase 1 (PINK1) Independent of Mitochondrial Depolarization” (J Med Chem, 2017)
